Reference: ChEMBL document CHEMBL4321862, “Application of Bivalent Bioisostere Concept on Design and Discovery of Potent Opioid Receptor Modulators” (J Med Chem, 2019)
Calls of active or inactive are those of the source.

How the values were obtained:
[1] = Selectivity index, ratio of Ki for human delta opioid receptor expressed in CHO cells to Ki for mouse mu opioid receptor expressed in CHO cells
Mus musculus [2] = assay: Antinociceptive activity in Swiss Webster mouse assessed as increase in latency to tail withdrawal at 10 mg/kg, sc observed for 20 mins by warm water tail withdrawal assay; format: functional, organism-based
Summary of the method: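 Male Swiss Webster mice, 25–30 g, n = 5 per group, baseline tail latency 2–4 s accepted. Compound given s.c. in saline or water. Tail immersed in 56 ± 0.1 °C water 20 min post-dose, 10 s cutoff. %MPE = [(test − control)/(10 − control)] × 100. Saline and morphine as controls.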

[3] = Selectivity index, ratio of Ki for mouse kappa opioid receptor expressed in CHO cells to Ki for mouse mu opioid receptor expressed in CHO cells
Mu-type opioid receptor [4] = molecular target: T1, Mu-type opioid receptor (Mus musculus, UniProt P42866); assay: Displacement of [3H]-Naloxone from mouse mu opioid receptor expressed in CHO cells incubated for […] by competitive radioligand binding assay; format: cell-based
[5] = molecular target: Delta-type opioid receptor (Homo sapiens, UniProt P41143); assay: Displacement of [3H]-[…] from human delta opioid receptor expressed in CHO cells incubated for […] by competitive radioligand binding assay; format: cell-based
[6] = molecular target: Mu-type opioid receptor (Mus musculus) (UniProt P42866); assay: Agonist activity at recombinant mouse mu opioid receptor expressed in CHO cell membrane assessed as [35]-GTPgammaS binding incubated for […] by scintillation counting method relative to DAMGO
Mu-type opioid receptor [7] = molecular target: T1, Mu-type opioid receptor; assay: Agonist activity at recombinant mouse mu opioid receptor expressed in CHO cell membrane assessed as [35]-GTPgammaS binding incubated for […] by scintillation counting method
[8] = molecular target: Kappa-type opioid receptor (Mus musculus, UniProt P33534); assay: Displacement of [3H]-[…] from mouse kappa opioid receptor expressed in CHO cells incubated for […] by competitive radioligand binding assay; format: cell-based
Mus musculus [9] = assay: Inhibition of morphine-induced antinociceptive activity in Swiss Webster mouse assessed as decrease in latency to tail withdrawal at 10 mg/kg, sc administered 5 mins before morphine stimulation observed for 20 mins by warm water tail withdrawal assay; format: functional, organism-based
Summary of the method: (§1)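 Male Swiss Webster mice, n ≥ 5, baseline latency 2–4 s. Test compound given s.c. 5 min before morphine 10 mg/kg. Tail immersion at 56 ± 0.1 °C 20 min after morphine, 10 s cutoff, %MPE per mouse.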

Mus musculus [10] = assay: Inhibition of morphine-induced antinociceptive activity in subcutaneously dosed Swiss Webster mouse assessed as decrease in latency to tail withdrawal administered 5 mins before morphine stimulation observed for 20 mins by warm water tail withdrawal assay; format: functional; summary of the method: as §1
[11] = molecular target: Mu-type opioid receptor (Mus musculus) (UniProt P42866); assay: Agonist activity at mouse mu opioid receptor expressed in CHO cells assessed as inhibition of forskolin-induced cAMP formation incubated for 8 min followed by forskolin stimulation by ELISA; format: functional, cell-based
Summary of the method: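 mMOR-CHO cells grown to confluency, pre-incubated 30 min at 37°C with 1 mM IBMX, 200 μM Ro 20-1724, bovine serum albumin and 20 mM HEPES (pH 7.2-7.5). Ligand then added with 10 μM forskolin for 8 min at 37°C. Media removed, cells rinsed with PBS, cAMP measured by ELISA. DMEM/F12 used as solvent throughout.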

Mus musculus [12] = assay: Inhibition of opioid-withdrawal symptom in morphine-pelleted Swiss Webster mouse assessed as reduction in escape jumps at 1 mg/kg, sc observed after 20 mins; format: functional, organism-based
Summary of the method: (§2)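 Male Swiss Webster mice, n = 5, implanted with 75 mg morphine pellet at base of neck. After 72 h, 30 min habituation in observation chamber, then test compound s.c. Wet-dog shakes, escape jumps and paw tremors counted over 20 min.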

Mus musculus [13] = assay: Inhibition of opioid-withdrawal symptom in morphine-pelleted Swiss Webster mouse assessed as reduction in wet dog shakes at 1 mg/kg, sc observed after 20 mins; format: functional, organism-based; summary of the method: as §2
Mus musculus [14] = assay: Inhibition of opioid-withdrawal symptom in morphine-pelleted Swiss Webster mouse assessed as reduction in paw tremors at 1 mg/kg, sc observed after 20 mins; format: functional, organism-based; summary of the method: as §2

Row | SMILES | Ratio Ki [1] | Activity (Mus musculus [2]) | Ratio Ki [3] | Ki (Mu-type opioid receptor [4]) [nM] | Ki [5] [nM] | Emax [6] [%] | EC50 (Mu-type opioid receptor [7]) [nM] | Ki [8] [nM] | inhibition (Mus musculus [9]) | AD50 (Mus musculus [10]) [mg/kg] | Emax [11] [%] | inhibition (Mus musculus [12]) | inhibition (Mus musculus [13]) | inhibition (Mus musculus [14])
1 | Cl.O=C(N[C@@H]1CC[C@@]2(O)[C@H]3Cc4ccc(O)c5c4[C@@]2(CCN3CC2CC2)[C@H]1O5)c1ccc2ccoc2c1 | 68.1 | Active | 1.7 | 0.18 | 12.3 | 21.1 | 0.59 | 0.3 | – | – | – | – | – | –
2 | Cl.O=C(N[C@H]1CC[C@@]2(O)[C@H]3Cc4ccc(O)c5c4[C@@]2(CCN3CC2CC2)[C@H]1O5)c1coc2ccccc12 | 62.3 | – | 12.5 | 0.27 | 16.8 | 18.7 | 1.57 | 3.37 | Active | 2.51 | – | – | – | –
3 | C[C@@H](NC(=O)[C@@H](N)Cc1ccc(O)cc1)C(=O)NCC(=O)N(C)[C@@H](Cc1ccccc1)C(=O)NCCO | – | – | – | – | – | – | – | – | – | – | 82.4 | – | – | –
4 | Cl.O=C(N[C@H]1CC[C@@]2(O)[C@H]3Cc4ccc(O)c5c4[C@@]2(CCN3CC2CC2)[C@H]1O5)c1ccc2ccoc2c1 | 105.8 | – | 5.7 | 0.29 | 30.7 | 30.5 | 2.23 | 1.66 | – | – | – | – | – | –
5 | Cl.O=C(N[C@@H]1CC[C@@]2(O)[C@H]3Cc4ccc(O)c5c4[C@@]2(CCN3CC2CC2)[C@H]1O5)c1ccc2occc2c1 | 35.4 | Active | 1.4 | 0.15 | 5.31 | 52.2 | 0.41 | 0.21 | – | – | – | – | – | –
6 | Cl.O=C(N[C@@H]1CC[C@@]2(O)[C@H]3Cc4ccc(O)c5c4[C@@]2(CCN3CC2CC2)[C@H]1O5)c1csc2ccccc12 | 133.21 | – | 3.4 | 0.14 | 18.6 | 29.9 | 0.37 | 0.48 | – | – | – | – | – | –
7 | Cl.O=C(N[C@@H]1CC[C@@]2(O)[C@H]3Cc4ccc(O)c5c4[C@@]2(CCN3CC2CC2)[C@H]1O5)c1cc2ccccc2s1 | 9.9 | Active | 1.4 | 0.14 | 1.39 | 59 | 0.24 | 0.2 | – | – | – | – | – | –
8 | O=C(N[C@H]1CC[C@@]2(O)[C@H]3Cc4ccc(O)c5c4[C@@]2(CCN3CC2CC2)[C@H]1O5)c1cccc2ccoc12 | – | – | – | – | – | 12.9 | – | 5.12 | – | – | – | – | – | –
9 | Cl.O=C(N[C@@H]1CC[C@@]2(O)[C@H]3Cc4ccc(O)c5c4[C@@]2(CCN3CC2CC2)[C@H]1O5)c1coc2ccccc12 | 79.2 | – | 2.3 | 0.13 | 10.3 | 43.2 | 0.47 | 0.3 | – | – | – | – | – | –
10 | Cl.O=C(N[C@H]1CC[C@@]2(O)[C@H]3Cc4ccc(O)c5c4[C@@]2(CCN3CC2CC2)[C@H]1O5)c1ccc2ccsc2c1 | 79.6 | – | 13.3 | 0.28 | 22.3 | 18.1 | 3.01 | 3.72 | – | – | – | – | – | –
11 | Cl.O=C(N[C@@H]1CC[C@@]2(O)[C@H]3Cc4ccc(O)c5c4[C@@]2(CCN3CC2CC2)[C@H]1O5)c1cccc2sccc12 | 150.3 | – | 4.7 | 0.16 | 24 | 23.1 | 0.32 | 0.75 | – | – | – | – | – | –
12 | Cl.O=C(N[C@H]1CC[C@@]2(O)[C@H]3Cc4ccc(O)c5c4[C@@]2(CCN3CC2CC2)[C@H]1O5)c1cc2ccccc2s1 | 53 | – | 4.5 | 0.27 | 14.3 | 22.9 | 4.02 | 1.21 | – | – | – | – | – | –
13 | Cl.O=C(N[C@@H]1CC[C@@]2(O)[C@H]3Cc4ccc(O)c5c4[C@@]2(CCN3CC2CC2)[C@H]1O5)c1cccc2ccsc12 | 204.9 | – | 8.5 | 0.19 | 38.9 | – | 2.97 | 1.62 | – | – | – | – | – | –
14 | Cl.O=C(N[C@H]1CC[C@@]2(O)[C@H]3Cc4ccc(O)c5c4[C@@]2(CCN3CC2CC2)[C@H]1O5)c1cccc2sccc12 | 26.3 | – | 9 | 0.26 | 6.85 | 16.1 | 1.05 | 2.35 | – | – | – | – | – | –
15 | Cl.O=C(N[C@H]1CC[C@@]2(O)[C@H]3Cc4ccc(O)c5c4[C@@]2(CCN3CC2CC2)[C@H]1O5)c1ccc2occc2c1 | 82.9 | – | 12.1 | 0.35 | 29 | 17.7 | 3.72 | 4.23 | Active | 2.03 | – | – | – | –
16 | Cl.O=C(N[C@@H]1CC[C@@]2(O)[C@H]3Cc4ccc(O)c5c4[C@@]2(CCN3CC2CC2)[C@H]1O5)c1cc2ccccc2o1 | 12.1 | Active | 1.4 | 0.16 | 1.94 | 64.5 | 0.39 | 0.23 | – | – | – | – | – | –
17 | Cl.O=C(N[C@@H]1CC[C@@]2(O)[C@H]3Cc4ccc(O)c5c4[C@@]2(CCN3CC2CC2)[C@H]1O5)c1ccc2ccsc2c1 | 13.6 | Active | 1.3 | 0.15 | 2.04 | 58.7 | 0.21 | 0.2 | – | – | – | – | – | –
18 | C=CCN1CC[C@]23c4c5ccc(O)c4O[C@H]2C(=O)CC[C@@]3(O)[C@H]1C5 | – | – | – | – | – | – | – | – | – | – | – | Active | Active | Active
19 | Cl.O=C(N[C@@H]1CC[C@@]2(O)[C@H]3Cc4ccc(O)c5c4[C@@]2(CCN3CC2CC2)[C@H]1O5)c1cccc2occc12 | 415 | – | 4.7 | 0.17 | 70.5 | 23.6 | 0.59 | 0.8 | Active | 2.79 | – | – | – | –
20 | Cl.O=C(N[C@H]1CC[C@@]2(O)[C@H]3Cc4ccc(O)c5c4[C@@]2(CCN3CC2CC2)[C@H]1O5)c1csc2ccccc12 | 45.4 | – | 11.9 | 0.2 | 9.07 | 14.3 | 1.85 | 2.39 | – | – | – | – | – | –
21 | Cl.O=C(N[C@H]1CC[C@@]2(O)[C@H]3Cc4ccc(O)c5c4[C@@]2(CCN3CC2CC2)[C@H]1O5)c1ccc2sccc2c1 | 30.4 | – | 5.6 | 0.39 | 11.9 | 18.9 | 2.47 | 2.19 | – | – | – | – | – | –
22 | Cl.O=C(N[C@H]1CC[C@@]2(O)[C@H]3Cc4ccc(O)c5c4[C@@]2(CCN3CC2CC2)[C@H]1O5)c1cc2ccccc2o1 | 81.6 | – | 3.8 | 0.44 | 35.9 | 34 | 5.52 | 1.67 | Active | 3.21 | – | – | – | –
23 | Cl.O=C(N[C@@H]1CC[C@@]2(O)[C@H]3Cc4ccc(O)c5c4[C@@]2(CCN3CC2CC2)[C@H]1O5)c1ccc2sccc2c1 | 9.7 | Active | 1.5 | 0.14 | 1.36 | 75.4 | 0.19 | 0.21 | – | – | – | – | – | –
